Reference: ChEMBL document CHEMBL1124476, “1-(2-aminoethyl)-6-aryl-4H- [1,2,4]triazolo[4,3-a][1,4]benzodiazepines with diuretic and natriuretic activity” (J Med Chem, 1989)

Assays:
[1] = tested on: Rattus norvegicus; assay: Mean excretion of potassium in conscious rats at a dose of 3.0 mg/kg given orally; assay type: ADME, organism-based; parameters: dose 3 mg/kg, route oral; details: in vivo, po
Outline: (§1)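 Secondary dose-response in male Sprague-Dawley rats (~160 g), fasted and hydrated as in the primary screen. Oral gavage at 0.3-100 mg/kg in 25 mL/kg saline/0.5% CMC, three cages of two rats per dose. Urine collected 5 h; Na, K, Cl, HCO3 measured. Values are mean excretion (mequiv), compared with controls at P < 0.05.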

[2] = tested on: Rattus norvegicus; assay: Mean excretion of potassium in conscious rats at a dose of 30 mg/kg given orally; assay type: ADME, organism-based; parameters: dose 30 mg/kg, route oral; details: in vivo, po; outline: as §1
[3] = tested on: Rattus norvegicus; assay: Mean excretion of chloride in conscious rats at a dose of 30 mg/kg given orally; assay type: ADME, organism-based; parameters: dose 30 mg/kg, route oral; details: in vivo, po; outline: as §1
[4] = organism: Rattus norvegicus; assay: […]; assay type: ADME, organism-based, Urine; parameters: dose 3 mg/kg, route oral; details: in vivo, po, 3 mg/kg
Outline: (§2)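 Male Sprague-Dawley rats, about 160 g, fasted 24 h and water withheld 1 1/2 h beforehand; food and water withheld during the test. Dosing by gavage with 25 mL/kg 0.9% saline containing 0.5% (carboxymethyl)cellulose, agent dissolved or suspended. Three cages of two rats each per dose, held in metabolism cages. Urine collected over 5 h. Volume given in mL, Na+ in mequiv. Significance versus control at P < 0.05.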

[5] = organism: Rattus norvegicus; assay: […]; assay type: ADME, organism-based, Urine; parameters: dose 30 mg/kg, route oral; details: in vivo, po, 30 mg/kg; outline: as §2
[6] = organism: Rattus norvegicus; assay: […]; assay type: ADME, organism-based, Urine; parameters: dose 1 mg/kg, route oral; details: in vivo, po, 1 mg/kg
Outline: (§3)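 Dose-response test in male Sprague-Dawley rats of about 160 g, fasted 24 h, with water withheld 1½ h before and during the test. Each rat got a single gavage of 25 mL/kg 0.9% saline with 0.5% carboxymethylcellulose carrying the agent (0.3–100 mg/kg range). Rats were housed two per metabolism cage, and urine was collected for 5 h. Mean urine volume (mL) was compared with controls (P < 0.05).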

[7] = tested on: Rattus norvegicus; assay: Mean excretion of Cl- in conscious rats at a dose of 0.3 mg/kg given orally; assay type: ADME, organism-based, Urine; parameters: dose 0.3 mg/kg, route oral; details: in vivo, po; outline: as §3
[8] = organism: Rattus norvegicus; assay: […]; assay type: ADME, organism-based, Urine; parameters: dose 100 mg/kg, route oral; details: in vivo, po, 100 mg/kg; outline: as §2
[9] = tested on: Rattus norvegicus; assay: Mean excretion of chloride in conscious rats at a dose of 100 mg/kg given orally; assay type: ADME, organism-based; parameters: dose 100 mg/kg, route oral; details: in vivo, po; outline: as §1
[10] = Diuretic activity at 40 mg/kg (screening dose-84.7 umol/kg) in […] in a two stage experiment; T/C1.2 = urine vol of treated rats / urine vol of control rats; assay type: functional
Outline: (§4)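 40 mg/kg given by gavage in 25 mL/kg 0.9% saline with 0.5% (carboxymethyl)cellulose. Four rats per agent, two per metabolism cage; 20 controls; 5 h urine. T/C = treated/control urine volume. Stage-1 T/C of 1.66 or more leads to stage 2; product T/C1·T/C2 of 3.34 or more counts as active.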

[11] = tested on: Rattus norvegicus; assay: Mean excretion of chloride in conscious rats at a dose of 1.0 mg/kg given orally; assay type: ADME, organism-based; parameters: dose 1 mg/kg, route oral; details: in vivo, po; outline: as §1
[12] = organism: Rattus norvegicus; assay: […]; assay type: ADME, organism-based, Urine; parameters: dose 10 mg/kg, route oral; details: in vivo, po, 10 mg/kg; outline: as §2
[13] = tested on: Rattus norvegicus; assay: Mean excretion of sodium in conscious rats at a dose of 0.3 mg/kg given orally; assay type: ADME, organism-based; parameters: dose 0.3 mg/kg, route oral; details: in vivo, po; outline: as §2
[14] = tested on: Rattus norvegicus; assay: Mean excretion of potassium in conscious rats at a dose of 0.3 mg/kg given orally; assay type: ADME, organism-based; parameters: dose 0.3 mg/kg, route oral; details: in vivo, po; outline: as §1
[15] = tested on: Rattus norvegicus; assay: Mean excretion of potassium in conscious rats at a dose of 10 mg/kg given orally; assay type: ADME, organism-based; parameters: dose 10 mg/kg, route oral; details: in vivo, po; outline: as §1
[16] = tested on: Rattus norvegicus; assay: Mean excretion of sodium in conscious rats at a dose of 100 mg/kg given orally; assay type: ADME, organism-based; parameters: dose 100 mg/kg, route oral; details: in vivo, po; outline: as §2
[17] = tested on: Rattus norvegicus; assay: Mean excretion of sodium in conscious rats at a dose of 3.0 mg/kg given orally; assay type: ADME, organism-based; parameters: dose 3 mg/kg, route oral; details: in vivo, po; outline: as §2
[18] = organism: Rattus norvegicus; assay: […]; assay type: ADME, organism-based, Urine; parameters: dose 0.3 mg/kg, route oral; details: in vivo, po, 0.3 mg/kg; outline: as §3
[19] = tested on: Rattus norvegicus; assay: Mean excretion of sodium in conscious rats at a dose of 10 mg/kg given orally; assay type: ADME, organism-based; parameters: dose 10 mg/kg, route oral; details: in vivo, po; outline: as §2
[20] = tested on: Rattus norvegicus; assay: Mean excretion of potassium in conscious rats at a dose of 1.0 mg/kg given orally; assay type: ADME, organism-based; parameters: dose 1 mg/kg, route oral; details: in vivo, po; outline: as §1
[21] = tested on: Rattus norvegicus; assay: Mean excretion of potassium in conscious rats at a dose of 100 mg/kg given orally; assay type: ADME, organism-based; parameters: dose 100 mg/kg, route oral; details: in vivo, po; outline: as §1
[22] = Diuretic activity at 40 mg/kg (screening dose 84.7 umol/kg) in […] in a one stage experiment; T/C = urine vol of treated rats / urine vol of control rats; assay type: functional; outline: as §4
[23] = tested on: Rattus norvegicus; assay: Mean excretion of chloride in conscious rats at a dose of 10 mg/kg given orally; assay type: ADME, organism-based; parameters: dose 10 mg/kg, route oral; details: in vivo, po; outline: as §1
[24] = tested on: Rattus norvegicus; assay: Mean excretion of sodium in conscious rats at a dose of 30 mg/kg given orally; assay type: ADME, organism-based; parameters: dose 30 mg/kg, route oral; details: in vivo, po; outline: as §2
[25] = tested on: Rattus norvegicus; assay: Mean excretion of chloride in conscious rats at a dose of 3.0 mg/kg given orally; assay type: ADME, organism-based; parameters: dose 3 mg/kg, route oral; details: in vivo, po; outline: as §1
[26] = tested on: Rattus norvegicus; assay: Mean excretion of […] in conscious rats at a dose of 1.0 mg/kg given orally; assay type: ADME, organism-based; parameters: dose 1 mg/kg, route oral; details: in vivo, po; outline: as §2
[27] = Diuretic activity at 40 mg/kg (screening dose-88.2 uM/Kg) in […] in a two stage experiment; T/C1.2 = urine vol of treated rats / urine vol of control rats; assay type: functional; outline: as §4
[28] = Diuretic activity at 40 mg/kg (screening dose 88.2 umol/kg) in […] in a one stage experiment; T/C = urine vol of treated rats / urine vol of control rats; assay type: functional; outline: as §4
[29] = Diuretic activity at 40 mg/kg (screening dose-61.6 umol/kg) in […] in a one stage experiment; T/C = urine vol of treated rats / urine vol of control rats; assay type: functional; outline: as §4
[30] = Diuretic activity at 40 mg/kg (screening dose-100.8 umol/kg) in […] in a one stage experiment; T/C = urine vol of treated rats / urine vol of control rats; assay type: functional; outline: as §4

CN(C)CC(c1ccccc1Cl)c1nnc2n1-c1ccc(Cl)cc1C(c1ccccc1)=NC2 (centres undefined)
Mean excretion of K+ [1]: 0.22 m equiv
Mean excretion of K+ [2]: 0.16 m equiv
Mean excretion of Cl- [3]: 1.21 m equiv
Mean urine volume [4]: 4.67 mL
Mean urine volume [5]: 6.73 mL
Mean urine volume [6]: 4.54 mL
Mean excretion of Cl- [7]: 1.08 m equiv
Mean urine volume [8]: 9.85 mL
Mean excretion of Cl- [9]: 1.69 m equiv
T/C 1.2 [10]: 3.77
Mean excretion of Cl- [11]: 0.93 m equiv
Mean urine volume [12]: 5.37 mL
Mean excretion of Na+ [13]: 1 m equiv
Mean excretion of K+ [14]: 0.25 m equiv
Mean excretion of K+ [15]: 0.21 m equiv
Mean excretion of Na+ [16]: 1.76 m equiv
Mean excretion of Na+ [17]: 0.81 m equiv
Mean urine volume [18]: 5.36 mL
Mean excretion of Na+ [19]: 1.03 m equiv
Mean excretion of K+ [20]: 0.24 m equiv
Mean excretion of K+ [21]: 0.22 m equiv
T/C 1 [22]: 1.67
Mean excretion of Cl- [23]: 1.13 m equiv
Mean excretion of Na+ [24]: 1.22 m equiv
Mean excretion of Cl- [25]: 0.84 m equiv
Mean excretion of Na+ [26]: 0.93 m equiv

CSc1ccc2c(c1)C(c1ccccc1)=NCc1nnc(C(CN(C)C)c3ccccc3)n1-2 (centres undefined)
Mean excretion of K+ [1]: 0.36 m equiv
Mean excretion of K+ [2]: 0.25 m equiv
Mean excretion of Cl- [3]: 1.69 m equiv
T/C 1.2 [27]: 6.6
Mean urine volume [4]: 5.2 mL
Mean urine volume [5]: 10.39 mL
Mean urine volume [6]: 5.12 mL
Mean excretion of Cl- [7]: 0.76 m equiv
Mean urine volume [8]: 14.14 mL
Mean excretion of Cl- [9]: 2.17 m equiv
Mean excretion of Cl- [11]: 0.89 m equiv
Mean urine volume [12]: 6.83 mL
Mean excretion of Na+ [13]: 0.88 m equiv
Mean excretion of K+ [14]: 0.31 m equiv
Mean excretion of K+ [15]: 0.23 m equiv
Mean excretion of Na+ [16]: 2.52 m equiv
Mean excretion of Na+ [17]: 0.91 m equiv
Mean urine volume [18]: 3.92 mL
Mean excretion of Na+ [19]: 1.39 m equiv
Mean excretion of K+ [20]: 0.31 m equiv
Mean excretion of K+ [21]: 0.28 m equiv
Mean excretion of Cl- [23]: 1.28 m equiv
Mean excretion of Na+ [24]: 1.87 m equiv
Mean excretion of Cl- [25]: 0.9 m equiv
T/C 1 [28]: 2.29
Mean excretion of Na+ [26]: 0.94 m equiv

Clc1ccc2c(c1)C(c1ccccc1)=NCc1nnc(C(CN3CCN(c4ccccc4)CC3)c3ccccc3)n1-2.O=C(O)C(=O)O (centres undefined)
T/C 1 [29]: 0.95

C=C(c1ccccc1)c1nnc2n1-c1ccc(Cl)cc1C(c1ccccc1)=NC2
T/C 1 [30]: 0.76
